Measured values: ChEMBL document CHEMBL4033620, “Design, synthesis and biological evaluation of quinoline derivatives as HDAC class I inhibitors” (Eur J Med Chem, 2017)

Key:
[1] = Inhibition of Class 2a histone deacetylase in human K562 cells using Boc-Lys-(epsilon-trifluoromethylacetyl)-AMC as substrate preincubated with compound for 3 hrs followed by substrate addition measured after 3 hrs by fluorometric analysis; assay type: cell-based
K562 [2] = assay: Induction of apoptosis in human K562 cells assessed as necrotic cells at 2 uM after 24 hrs by Annexin V-FITC/propidium iodide staining-based flow cytometry (reference value: 0.035%); assay type: functional
K562 [3] = assay: Induction of apoptosis in human K562 cells assessed as early apoptotic cells at 2 uM after 24 hrs by Annexin V-FITC/propidium iodide staining-based flow cytometry (reference value: 4.78%); assay type: functional
[4] = biological target: Histone deacetylase (HDAC1 and HDAC2) (Homo sapiens, UniProt Q13547+Q92769); assay: Inhibition of HDAC1/2 in human HeLa cell nuclear extract using COLOR DE LYS as substrate pretreated for 5 mins followed by substrate addition measured after 30 mins by UV-absorption method; assay type: cell-based
K562 [5] = assay: Induction of apoptosis in human K562 cells after 24 hrs by Annexin V-FITC/propidium iodide staining-based flow cytometric method; assay type: functional, cell-based
K562 [6] = assay: Potency index, ratio of vorinostat IC50 to compound IC50 for human K562 cells; assay type: functional
In short: (§1)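 Cells were grown in RPMI1640 with 10% FBS at 37°C and 5% CO2, seeded at 4000–5000 cells/well for 8 h, then exposed to a compound concentration series for 48 h. MTT (0.5%) was added for 4 h and formazan dissolved in DMSO. A570 was read and IC50 derived from inhibition ratios.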

K562 [7] = assay: Induction of apoptosis in human K562 cells assessed as late apoptotic cells at 2 uM after 24 hrs by Annexin V-FITC/propidium iodide staining-based flow cytometry (reference value: 2.83%); assay type: functional
K562 [8] = assay: Induction of apoptosis in human K562 cells assessed as necrotic cells at 1 uM after 24 hrs by Annexin V-FITC/propidium iodide staining-based flow cytometry (reference value: 0.035%); assay type: functional
Histone deacetylase 1 = Histone deacetylase 1 (Homo sapiens, UniProt Q13547); assay: Inhibition of HDAC1 (unknown origin) using substrate after 30 mins by fluorometric analysis
K562 [9] = assay: Induction of apoptosis in human K562 cells assessed as late apoptotic cells at 1 uM after 24 hrs by Annexin V-FITC/propidium iodide staining-based flow cytometry (reference value: 2.83%); assay type: functional
[10] = biological target: T1, Protein deacetylase HDAC6 (Homo sapiens, UniProt Q9UBN7); assay: Inhibition of HDAC6 (unknown origin) using substrate after 30 mins by fluorometric analysis
T1 sequence (Q9UBN7 whole entry): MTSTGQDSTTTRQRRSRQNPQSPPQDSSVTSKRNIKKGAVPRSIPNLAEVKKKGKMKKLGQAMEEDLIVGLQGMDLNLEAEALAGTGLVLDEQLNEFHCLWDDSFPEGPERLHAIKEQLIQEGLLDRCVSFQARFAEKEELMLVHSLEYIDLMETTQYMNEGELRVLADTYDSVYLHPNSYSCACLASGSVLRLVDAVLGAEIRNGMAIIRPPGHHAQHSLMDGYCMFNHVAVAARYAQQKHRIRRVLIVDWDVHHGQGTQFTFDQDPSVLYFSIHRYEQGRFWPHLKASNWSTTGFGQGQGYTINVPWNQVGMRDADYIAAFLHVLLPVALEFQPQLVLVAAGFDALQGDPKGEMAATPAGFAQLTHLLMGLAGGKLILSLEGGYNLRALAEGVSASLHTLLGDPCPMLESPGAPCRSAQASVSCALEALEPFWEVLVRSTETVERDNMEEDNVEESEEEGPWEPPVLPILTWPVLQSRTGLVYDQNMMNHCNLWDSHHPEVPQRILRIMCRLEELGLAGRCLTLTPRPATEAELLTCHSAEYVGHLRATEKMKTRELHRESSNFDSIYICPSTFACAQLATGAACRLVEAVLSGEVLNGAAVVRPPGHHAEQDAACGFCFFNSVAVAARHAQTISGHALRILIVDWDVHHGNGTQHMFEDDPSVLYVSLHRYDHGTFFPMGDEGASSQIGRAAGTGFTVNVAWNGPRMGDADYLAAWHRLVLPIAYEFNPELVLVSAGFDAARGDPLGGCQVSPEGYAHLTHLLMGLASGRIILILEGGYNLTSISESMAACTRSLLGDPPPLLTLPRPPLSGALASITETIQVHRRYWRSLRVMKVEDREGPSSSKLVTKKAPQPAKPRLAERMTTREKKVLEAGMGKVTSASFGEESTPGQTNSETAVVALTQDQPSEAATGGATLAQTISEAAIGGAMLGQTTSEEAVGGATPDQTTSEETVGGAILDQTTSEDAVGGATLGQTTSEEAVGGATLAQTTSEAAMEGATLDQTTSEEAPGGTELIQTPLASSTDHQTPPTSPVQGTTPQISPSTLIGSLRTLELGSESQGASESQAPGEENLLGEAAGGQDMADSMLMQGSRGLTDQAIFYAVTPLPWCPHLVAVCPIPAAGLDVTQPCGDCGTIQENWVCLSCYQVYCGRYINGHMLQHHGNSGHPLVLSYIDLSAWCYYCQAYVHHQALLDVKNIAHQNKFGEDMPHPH

K562 [11] = assay: Induction of apoptosis in human K562 cells assessed as viable cells at 2 uM after 24 hrs by Annexin V-FITC/propidium iodide staining-based flow cytometry (reference value: 92.4%); assay type: functional; conditions: Homo sapiens, K562, 24 h; read-out: Activity
PC-3 [12] = assay: Potency index, ratio of vorinostat IC50 to compound IC50 for human PC3 cells; assay type: functional; in short: as §1
Histone deacetylase 8 = biological target: T2, Histone deacetylase 8 (Homo sapiens, UniProt Q9BY41); assay: Inhibition of HDAC8 (unknown origin) using substrate after 30 mins by fluorometric analysis
T2 sequence (Q9BY41 whole entry): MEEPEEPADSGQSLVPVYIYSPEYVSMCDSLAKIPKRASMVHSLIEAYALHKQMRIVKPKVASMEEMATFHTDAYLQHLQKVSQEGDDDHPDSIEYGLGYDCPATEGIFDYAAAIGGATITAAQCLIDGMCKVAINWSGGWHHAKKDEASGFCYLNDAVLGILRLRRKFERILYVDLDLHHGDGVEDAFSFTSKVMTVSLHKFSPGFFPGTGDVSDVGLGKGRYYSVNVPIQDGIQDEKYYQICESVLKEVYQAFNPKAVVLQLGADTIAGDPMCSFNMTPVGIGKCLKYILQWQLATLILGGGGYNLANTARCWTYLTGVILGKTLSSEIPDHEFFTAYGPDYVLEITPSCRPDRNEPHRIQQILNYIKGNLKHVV

HeLa = assay: Antiproliferative activity against human HeLa cells after 48 hrs by MTT assay; assay type: functional, cell-based
In short: (§2)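 Cells grown in RPMI1640 with 10% FBS at 37°C, 5% CO2. Seeded at 4000–5000 cells/well for 8 h, then exposed to a range of compound concentrations for 48 h. 0.5% MTT solution added for 4 h, formazan dissolved in DMSO, absorbance read at 570 nm. IC50 derived from inhibition ratios, given as mean ± standard deviation of two or three separate determinations.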

PC-3 [13] = assay: Antiproliferative activity against human PC3 cells after 48 hrs by MTT assay; assay type: functional, cell-based; conditions: PC-3, 48 h; in short: as §2
MOLT-4 = assay: Antiproliferative activity against human MOLT4 cells after 48 hrs by MTT assay; assay type: functional, cell-based; conditions: MOLT-4, 48 h
K562 [14] = assay: Induction of apoptosis in human K562 cells assessed as viable cells at 1 uM after 24 hrs by Annexin V-FITC/propidium iodide staining-based flow cytometry (reference value: 92.4%); assay type: functional; conditions: Homo sapiens, K562, 24 h; read-out: Activity
[15] = Inhibition of Class 1 histone deacetylase in human K562 cells using Boc-Lys (acetyl)-AMC as substrate preincubated with compound for 3 hrs followed by substrate addition measured after 3 hrs by fluorometric analysis; assay type: cell-based
K562 [16] = assay: Antiproliferative activity against human K562 cells after 48 hrs by MTT assay; assay type: functional, cell-based; conditions: K562, 48 h
HEL = assay: Antiproliferative activity against human HEL cells after 48 hrs by MTT assay; assay type: functional, cell-based
K562 [17] = assay: Induction of apoptosis in human K562 cells assessed as early apoptotic cells at 1 uM after 24 hrs by Annexin V-FITC/propidium iodide staining-based flow cytometry (reference value: 4.78%); assay type: functional

Chain of Histone deacetylase 1 (Q13547 whole entry): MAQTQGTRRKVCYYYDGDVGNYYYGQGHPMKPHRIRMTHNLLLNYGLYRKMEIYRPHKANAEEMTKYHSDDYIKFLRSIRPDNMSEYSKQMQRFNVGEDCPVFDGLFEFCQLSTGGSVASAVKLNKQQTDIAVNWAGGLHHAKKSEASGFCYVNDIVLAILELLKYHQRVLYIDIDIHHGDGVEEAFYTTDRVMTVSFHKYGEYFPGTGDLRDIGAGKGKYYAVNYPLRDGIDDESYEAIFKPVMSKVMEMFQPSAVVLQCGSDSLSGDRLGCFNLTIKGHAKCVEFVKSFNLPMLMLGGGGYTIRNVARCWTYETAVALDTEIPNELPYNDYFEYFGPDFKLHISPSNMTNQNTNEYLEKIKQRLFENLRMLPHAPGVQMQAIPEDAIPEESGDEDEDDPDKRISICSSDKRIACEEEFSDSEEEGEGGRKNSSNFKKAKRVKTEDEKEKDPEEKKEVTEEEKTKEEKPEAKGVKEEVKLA

## O=C(/C=C/c1ccc(CNCc2ccc3cccc(Cl)c3n2)cc1)NO
[1]
  IC50: 4210 nM
K562 [2]
  Activity: 0.174%
K562 [3]
  Activity: 56.2%
[4]
  IC50: 275 nM
K562 [5]
  Activity: Dose-dependent effect
K562 [6]
  Ratio IC50: 3 - 5
K562 [7]
  Activity: 2.96%
K562 [8]
  Activity: 0.145%
Histone deacetylase 1
  IC50: 95 nM
K562 [9]
  Activity: 3.75%
[10]
  IC50: 36.5 nM
K562 [11]
  viability at 2 µM: 40.7%
PC-3 [12]
  Ratio IC50: 3 - 5
Histone deacetylase 8
  IC50: 911 nM
HeLa
  IC50: 1820 nM
PC-3 [13]
  IC50: 2920 nM
MOLT-4
  IC50: 160 nM
K562 [14]
  viability at 1 µM: 57.9%
[15]
  IC50: 64 nM
K562 [16]
  IC50: 360 nM
HEL
  IC50: 110 nM
K562 [17]
  Activity: 38.2%

## O=C(NO)c1ccc(CNCc2ccc3cc(Br)ccc3n2)cc1
[4]
  IC50: > 1000 nM

## O=C(NO)c1ccc(CNCc2ccc3ccccc3n2)cc1
[4]
  IC50: > 1000 nM

## O=C(/C=C/c1ccc(CN(Cc2ccccc2)Cc2ccc3ccccc3n2)cc1)NO
[4]
  IC50: > 1000 nM

## COc1ccc2nc(CN(Cc3ccccc3)Cc3ccc(/C=C/C(=O)NO)cc3)ccc2c1
[4]
  IC50: > 1000 nM

## COc1ccc2nc(CNCc3ccc(/C=C/C(=O)NO)cc3)ccc2c1
[4]
  IC50: 236 nM
HeLa
  IC50: 2680 nM
PC-3 [13]
  IC50: 3700 nM
MOLT-4
  IC50: 230 nM
K562 [16]
  IC50: 690 nM
HEL
  IC50: 130 nM

## O=C(/C=C/c1ccc(CNCc2ccc3cc(Br)ccc3n2)cc1)NO
[4]
  IC50: 375 nM

## O=C(/C=C/c1ccc(CN(Cc2ccccc2)Cc2ccc3cc(Br)ccc3n2)cc1)NO
[4]
  IC50: > 1000 nM

## O=C(/C=C/c1ccc(CN(Cc2ccccc2)Cc2ccc3cc(Cl)ccc3n2)cc1)NO
[4]
  IC50: > 1000 nM

## O=C(/C=C/c1ccc(CNCc2ccc3cc(Cl)ccc3n2)cc1)NO
[4]
  IC50: 305 nM
HeLa
  IC50: 3030 nM
PC-3 [13]
  IC50: 4350 nM
MOLT-4
  IC50: 250 nM
K562 [16]
  IC50: 720 nM
HEL
  IC50: 220 nM

## COc1ccc(N(Cc2ccc3cccc(Cl)c3n2)C(=O)c2ccc(/C=C/C(=O)NO)cc2)cc1
[4]
  IC50: > 1000 nM

## O=C(/C=C/c1ccc(CNCc2ccc3ccccc3n2)cc1)NO
[1]
  IC50: 5210 nM
K562 [2]
  Activity: 0.072%
K562 [3]
  Activity: 58.2%
[4]
  IC50: 138 nM
K562 [5]
  Activity: Dose-dependent effect
K562 [6]
  Ratio IC50: 3 - 5
K562 [7]
  Activity: 2.16%
K562 [8]
  Activity: 0.121%
Histone deacetylase 1
  IC50: 72.5 nM
K562 [9]
  Activity: 1.95%
[10]
  IC50: 49.5 nM
K562 [11]
  viability at 2 µM: 39.6%
PC-3 [12]
  Ratio IC50: 3 - 5
Histone deacetylase 8
  IC50: 442 nM
HeLa
  IC50: 2200 nM
PC-3 [13]
  IC50: 3080 nM
MOLT-4
  IC50: 240 nM
K562 [14]
  viability at 1 µM: 63.4%
[15]
  IC50: 108 nM
K562 [16]
  IC50: 510 nM
HEL
  IC50: 150 nM
K562 [17]
  Activity: 34.5%

## CCCCCCN(Cc1ccc(/C=C/C(=O)NO)cc1)Cc1ccc2cc(Br)ccc2n1
[4]
  IC50: > 1000 nM

## COc1ccc2nc(CNCc3ccc(C(=O)NO)cc3)ccc2c1
[4]
  IC50: > 1000 nM
